Laboratory results published in paper PMC6024207 (Chemical Science, 2016).

How the values were obtained:
bovine SOD1 = assay: Inhibition of bovine SOD1 activity in pH 7.4 buffer; type: biochemical; conditions: 1 μM SOD1, 5 μM compound, 60 min, 37 °C, 1% DMSO
Method in brief: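 Bovine SOD1 (1 μM) was preincubated 60 min at 37 °C with 5 μM test compound in pH 7.4 buffer containing 1% DMSO. Activity was then measured with a SOD1-specific superoxide dismutase assay kit. Control was the same buffer with 1% DMSO. n ≥ 3, each condition in duplicate; results are mean ± SD.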

CcO [1] = assay: CcO activity in treated HeLa cells; type: cell-based, human; conditions: HeLa cells treated 24 h with 50 μM, then lysed
Method in brief: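 HeLa cells were treated 24 h with 50 μM test compound and lysed. Ferrocytochrome c (cytochrome c reduced with dithiothreitol) was added, and the absorbance change at 550 nm was followed, using a reduced–oxidized extinction difference of 21.84. One unit oxidizes […] at pH 7.4, 25 °C. Control was a blank containing 1% DMSO. Results are mean ± SD of at least three experiments in duplicate.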

CcO [2] = assay: CcO activity in lysates of untreated HeLa cells; type: biochemical, human; conditions: incubation for 30 min with 50 μM
Method in brief: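 Untreated HeLa cells were lysed, and lysates were incubated 30 min with 50 μM test compound. CcO activity was then read with a human CcO ELISA kit. Control was a blank containing 1% DMSO. Results are mean ± SD of at least three experiments, each condition in duplicate.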

tyrosinase from potato = assay: Tyrosinase activity; type: biochemical; conditions: 50 μM, incubation for 0–20 min
Method in brief: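 Tyrosinase was isolated and purified from potato. The enzyme extract was preincubated at 30 °C in 0.05 M phosphate buffer pH 6.8 containing 50 μM test compound. L-DOPA was added from a 5 mM solution. DOPAchrome formation was followed at 475 nm over time (ε = 3600), and the initial rate gave activity. Control was a blank with 1% DMSO.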

Structure (SMILES) | SOD1 activity, % of the control (bovine SOD1) [%] | CcO activity relative to control (CcO [1]) | CcO activity in lysates of untreated cells (CcO [2]) | reduction in tyrosinase activity relative to the control (tyrosinase from potato)
CCN(CC)C(=S)S [DDC, diethyldithiocarbamate] | > 60 | – | – | –
[N-]=[N+]=[N-].[Na+] [NaN3] | – | complete inactivation of CcO | complete inactivation of CcO | –
[SH-].[SH-].[S]=[Mo]=[S] [TM, tetrathiomolybdate] | – | reduced to half of that of the control | partial | complete inactivation of the enzyme
